# Assays:
# GST-Mdm2 RING domain [1] = target: GST-Mdm2 RING domain (Homo sapiens, UniProt Q00987); assay: ATP binding competition assay; settings: for binding to Mdm2 (displacement of bound γ-32P ATP): Mdm2(400–484), Nebularine: concentration range up to 1 mM
# GST-Mdm2(400–491) = GST-Mdm2(400–491) (Homo sapiens, UniProt Q00987); assay: Isothermal titration calorimetry; assay type: binding; settings: 2 mM ATP titrated into 100 nM GST-Mdm2(400–491), single-site isotherm
# In short: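 GST-Mdm2(400–491) was expressed in E. coli BL21 (16 h induction at 25°C) and purified on glutathione-Sepharose. In assay buffer (100 mM Tris-HCl pH 7.0, 100 mM NaCl, 10 mM MgCl2, 2 mM DTT), 2 mM ATP or GTP was injected into 100 nM protein over twenty injections. Buffer-alone heat of dilution was subtracted, and data were fitted to a single-site isotherm. Four independent measurements were made.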
# GST-Mdm2 RING domain [2] = assay: ATP binding competition assay; set-up: species or system human; settings: Mdm2(410–491) with eight lysines mutated to alanine (8 KA, Mdm2-NoLS)
# Chain of GST-Mdm2(400–491) (Q00987 400-491): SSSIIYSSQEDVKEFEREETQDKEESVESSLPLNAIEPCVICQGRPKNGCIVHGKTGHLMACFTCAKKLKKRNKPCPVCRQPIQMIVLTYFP
binding to Mdm2 (displacement of bound γ-32P ATP) (GST-Mdm2 RING domain [1]),Kd (GST-Mdm2(400–491)) [µM],Kd (GST-Mdm2 RING domain [2]),"dissociation constant (Kd) (GST-Mdm2 RING domain [1]; GST-Mdm2(400–491), competition of γ-32P ATP)",Compound
completely abrogated the binding,–,–,–,"Nc1ncnc2c1ncn2[C@H]1C[C@H](O)[C@@H](CO)O1 [2′ deooxyadenosine, 2′deoxyadenosine]"
–,4,low micromolar range,low micromolar range,"Nc1ncnc2c1ncn2[C@@H]1O[C@H](COP(=O)(O)OP(=O)(O)OP(=O)(O)O)[C@@H](O)[C@H]1O [ATP, adenosine triphosphate]"
did not bind,–,–,–,"Nc1nc(F)nc2c1ncn2[C@@H]1O[C@H](CO)[C@@H](O)[C@@H]1O [F-Ara-A, Fludarabine]"
no binding,–,–,–,OC[C@H]1O[C@@H](n2cnc3cncnc32)[C@H](O)[C@@H]1O [Nebularine]
